Experimental data reported in ChEMBL document CHEMBL4513216, “Probing the Open Global Health Chemical Diversity Library for Multistage-Active Starting Points for Next-Generation Antimalarials” (ACS Infect Dis, 2020).

Test: Toxicity liver stage against HepG2, at 10uM
Type: cell-based
Parameters: test concentration 10 uM, cell line HepG2-A16-CD81EGFP
Settings: human, HepG2-A16-CD81EGFP cells; read-out: INHIBITION
In short: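 Uninfected HepG2-A16-CD81EGFP cells, 3 × 10^3 per well, 1536-well, plated on prespotted compound at 10 μM final, parasite-free screening media added to match infected plates; puromycin 10 μM positive, DMSO 0.5% negative; run in parallel with 48 h PbLuc assay at 37 °C, 5% CO2; viability by CellTiter-Glo luminescence, normalized to controls.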

## O=C1[C@H]2CN(Cc3ccc(F)cc3)C[C@H]2CN1CCN1CCCC1
  cytotoxicity at 10 µM: -13.2%

## CCNC(=O)c1ccc2ccc(N(CC)CC)n2c1
  cytotoxicity at 10 µM: 1.67%

## Cc1nc(-c2ccccc2F)sc1C(=O)N1CCN(C)CC1
  cytotoxicity at 10 µM: 21%

## COc1ccnc(N2CCCN(c3nc(C4CC4)ns3)CC2)n1
  cytotoxicity at 10 µM: 0.142%

## COc1ccc(CC(=O)N2CCc3nc(C(=O)N(C)C)sc3CC2)cc1
  cytotoxicity at 10 µM: 15.8%

## Cc1csc(CN2CC[C@@](O)(C3CCOCC3)[C@H](C)C2)n1
  cytotoxicity at 10 µM: 4.48%

## NC(=O)c1ccccc1Oc1cnc(C2CCCN2)cn1 (stereo not given)
  cytotoxicity at 10 µM: 0.288%

## CC(C)Nc1ncnc2c1CCN(C(=O)N1CCOCC1)CC2
  cytotoxicity at 10 µM: -74%

## c1ccc(-n2cc(CNCC3CCCN3c3cccnn3)nn2)cc1 (stereo not given)
  cytotoxicity at 10 µM: -1.47%

## Clc1ccc(C2(CNC3=NCCN3)CCCC2)cc1
  cytotoxicity at 10 µM: 14.4%

## O=C(c1ccc(-n2cnnc2)cc1Cl)N1CCCC(O)(CO)CC1 (stereo not given)
  cytotoxicity at 10 µM: -3.59%

## O=C(CCc1cn[nH]c1)N1CCC(C2CCN(c3ncccn3)CC2)C1 (stereo not given)
  cytotoxicity at 10 µM: 10.2%

## COc1ccc(NC(=O)CSc2nncn2-n2cccc2)c(OC)c1
  cytotoxicity at 10 µM: -2.74%

## Cc1ccoc1C(=O)N1C[C@H](OCc2cccnc2)[C@H]2OCCC[C@H]21
  cytotoxicity at 10 µM: -5.28%

## CC(C)(C)CC(=O)NCC(=O)NCC(O)c1ccc2ccccc2c1 (stereo not given)
  cytotoxicity at 10 µM: 9.73%

## CC(C)NC(=O)[C@H]1CN(Cc2ccccc2)C[C@@H]1C(=O)c1ccccc1
  cytotoxicity at 10 µM: 7.84%

## c1cc(-c2ccc3c(c2)C2(CCNCC2)CC3)ccn1
  cytotoxicity at 10 µM: 56.9%

## CCN(CC)S(=O)(=O)N1C[C@@H](O)[C@H](Oc2cccc(F)c2)C1
  cytotoxicity at 10 µM: 9.73%

## Cc1cnn(CC2CCCN2C(=O)CCc2c(C)noc2C)c1 (stereo not given)
  cytotoxicity at 10 µM: -5.81%

## Cc1nc(C)c(C(=O)N2CCCC2c2nc(O)cc(C(C)C)n2)s1 (stereo not given)
  cytotoxicity at 10 µM: -29.4%

## COCCCn1cnnc1C(C)NC(=O)c1[nH]c2ccc(C)cc2c1C (stereo not given)
  cytotoxicity at 10 µM: 2.52%

## CCN(CC)S(=O)(=O)NCCc1cc(C)ccc1OC
  cytotoxicity at 10 µM: -2.64%

## O=C(Cc1cccc(F)c1)N1CCc2ncnc(N3CCCC3)c2CC1
  cytotoxicity at 10 µM: -4.9%

## CN(C)c1ccnc(N2CCC(NCCOc3ccccc3)CC2)n1
  cytotoxicity at 10 µM: -4.99%

## OC(CNCCn1cccn1)COc1ccc2ccccc2c1 (stereo not given)
  cytotoxicity at 10 µM: -26.4%

## Cc1nc(C(=O)N2CCCC(c3cccc(-n4ccnc4)n3)C2)co1 (stereo not given)
  cytotoxicity at 10 µM: 8.31%

## Cc1ccc(S(=O)(=O)Nc2cccnc2O)cc1C
  cytotoxicity at 10 µM: 3.33%

## CC(C)(C)c1coc([C@@H]2COCCN2Cc2csnn2)n1
  cytotoxicity at 10 µM: 3.33%

## Cc1ccc(C(=O)N2CCC3(CC2)CC(NC(=O)C(C)C)CO3)cc1 (stereo not given)
  cytotoxicity at 10 µM: -1.89%

## COC(=O)N1CCN2C[C@H](CO)[C@@H](c3ccccc3)[C@H]2C1
  cytotoxicity at 10 µM: 6.12%

## CNC(=O)CCOC(=O)c1cccc(-n2cccn2)c1
  cytotoxicity at 10 µM: -39.6%

## Cc1ccccc1N1CCCN(C(=O)CCCS(N)(=O)=O)CC1
  cytotoxicity at 10 µM: -16%

## CC1N(c2cnn(C)c2)C(=O)COC12CCN(c1ccccn1)CC2 (stereo not given)
  cytotoxicity at 10 µM: -5.31%

## CCc1ncc2c(n1)CN(CC(=O)Nc1cccnc1)CC2
  cytotoxicity at 10 µM: -1.1%

## Cc1cccc2c1OCCCC2NCc1nnc2n1CCCCC2 (stereo not given)
  cytotoxicity at 10 µM: -0.699%

## COc1ccc(CN(C)[C@@H]2COC[C@H]2c2ccc(F)cc2)c(OC)c1
  cytotoxicity at 10 µM: 8.54%

## Cc1cc(C)n(CC2CN(CC(=O)Nc3nncs3)CCO2)n1 (stereo not given)
  cytotoxicity at 10 µM: -2.97%

## COC(=O)Cn1c(=O)[nH]c2cn(-c3ccc(F)cc3)c(=O)n21
  cytotoxicity at 10 µM: 1.09%

## O=C(CCc1ccc(Cl)s1)N1CCC(N2CCNC2=O)CC1
  cytotoxicity at 10 µM: 2.6%

## Cc1nnc(N2CCC(CNC(=O)OC(C)(C)C)CC2)c(C#N)c1C
  cytotoxicity at 10 µM: 2.6%

## C[C@@H]1CN(Cc2ccccn2)C[C@]12CCN(Cc1cccnc1)C2=O
  cytotoxicity at 10 µM: -4.54%

## CN1CCOC(C(=O)Nc2nnc(Cc3ccc(F)cc3)[nH]2)C1 (stereo not given)
  cytotoxicity at 10 µM: -4.95%

## O=C(c1ccc2c(c1)CCC2)N1C[C@@H](CN2CCOCC2)[C@@H](CO)C1
  cytotoxicity at 10 µM: 20.7%

## COc1ccc(Nc2nc3c(C)nn(C)c3c(=O)n2C)c(OC)c1
  cytotoxicity at 10 µM: -6.89%

## CC1(C2CCN(CC(N)=O)CC2)CN(Cc2ccccc2)C(=O)O1 (stereo not given)
  cytotoxicity at 10 µM: -23.4%

## CN(C)C(=O)CCNC(=O)NCc1ccc(Br)cc1Cl
  cytotoxicity at 10 µM: 2.96%

## CCn1cc(N)c(-c2nnc3n2CCCC3)n1
  cytotoxicity at 10 µM: -8.72%

## CN(c1nccc(-c2cnc3sccn3c2=O)n1)C1CCCCC1
  cytotoxicity at 10 µM: -8.44%

## COc1ccc(-c2noc([C@@H]3C[C@H](NC(=O)NC(C)C)CN3C)n2)cc1
  cytotoxicity at 10 µM: -1.47%

## COc1ccc(CN2CCCn3cncc3C2)cc1Cn1cncn1
  cytotoxicity at 10 µM: 5.63%

## Cc1ccc(CN(C(=O)c2cccc(NC(N)=O)c2)C2CC2)o1
  cytotoxicity at 10 µM: 2.69%

## COc1ccc(CS(=O)(=O)CC(=O)NCC2CC2)cc1F
  cytotoxicity at 10 µM: -0.265%

## CCOCC1CN(c2ccncn2)Cc2cnn(CC3CC3)c21 (stereo not given)
  cytotoxicity at 10 µM: 6.38%

## N#CC1(C(=O)N2C[C@H](Nc3ncccn3)[C@@H](C3CC3)C2)CCOCC1
  cytotoxicity at 10 µM: 5.44%

## COCCCC1CCCN(Cc2c(C)ccc3ncccc23)C1 (stereo not given)
  cytotoxicity at 10 µM: -136%
